Assay results published in ChEMBL document CHEMBL1122104, “Ring contraction of oleandrose on the macrolide antibiotic oleandomycin with [(Methoxycarbonyl)sulfamoyl]triethylammonium hydroxide inner salt” (1982).

Key:
Streptococcus pneumoniae = assay: In vitro antibacterial activity against Streptococcus pneumoniae (02J012), and minimum inhibitory concentration was determined; format: functional
How it was run: (§1)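 Broth dilution MIC determination, done per a previously described procedure. Each value is the mean of two determinations.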

Staphylococcus aureus [1] = assay: In vitro for antibacterial activity against Staphylococcus aureus (01A111), and minimum inhibitory concentration was determined; format: functional; how it was run: as §1
Staphylococcus aureus [2] = assay: In vitro antibacterial activity against Staphylococcus aureus (01A005), and minimum inhibitory concentration was determined; format: functional; how it was run: as §1
Neisseria sicca [3] = assay: In vitro antibacterial activity against Neisseria sicca (66C000), and minimum inhibitory concentration was determined
Staphylococcus aureus [4] = assay: In vitro for antibacterial activity against Staphylococcus aureus (01A400), and minimum inhibitory concentration was determined; format: functional; how it was run: as §1
Streptococcus pyogenes = assay: In vitro antibacterial activity against Streptococcus pyogenes (02C203), and minimum inhibitory concentration was determined; format: functional; how it was run: as §1
Escherichia coli [5] = assay: In vitro antibacterial activity against Escherichia coli (51A125), and minimum inhibitory concentration was determined; format: functional; how it was run: as §1
Pasteurella multocida = assay: In vitro antibacterial activity against Pasteurella multocida (59A0001), and minimum inhibitory concentration was determined; format: functional; how it was run: as §1
Staphylococcus aureus [6] = assay: In vitro antibacterial activity against Staphylococcus aureus (01A052), and minimum inhibitory concentration was determined; format: functional; how it was run: as §1
Bacillus subtilis = assay: In vitro antibacterial activity against Bacillis subtilis (06A001), and minimum inhibitory concentration was determined; format: functional; how it was run: as §1
Enterococcus faecalis = assay: In vitro antibacterial activity against Streptococcus faecalis (02A006), and minimum inhibitory concentration was determined; format: functional; how it was run: as §1
Escherichia coli [7] = assay: In vitro antibacterial activity against Escherichia coli (51A470), and minimum inhibitory concentration was determined; format: functional; how it was run: as §1
Neisseria sicca [8] = assay: In vitro antibacterial activity against Neisseria sicca (66C000), and minimum inhibitory concentration was determined; format: functional; how it was run: as §1
Escherichia coli [9] = assay: In vitro antibacterial activity against Escherichia coli (51A125), and minimum inhibitory concentration was determined

MIC (Streptococcus pneumoniae)	MIC (Staphylococcus aureus [1])	MIC (Staphylococcus aureus [2])	MIC (Neisseria sicca [3])	MIC (Staphylococcus aureus [4])	MIC (Streptococcus pyogenes)	MIC (Escherichia coli [5])	MIC (Pasteurella multocida)	MIC (Staphylococcus aureus [6])	MIC (Bacillus subtilis)	MIC (Enterococcus faecalis)	MIC (Escherichia coli [7])	MIC (Neisseria sicca [8])	MIC (Escherichia coli [9])	Structure (SMILES)
<0.01	0.78	3.12	6.25	25	0.39	>800	50	6.25	1.56	12.5	50			C=CC1O[C@@H](O[C@@H]2C(C)C(=O)O[C@H](C)[C@H](C)C(OC(C)=O)C(C)C(=O)[C@]3(CO3)C[C@H](C)[C@H](OC3OC(C)CC(N(C)C)[C@H]3O)[C@H]2C)C[C@@H]1OC (some centres undefined)
<0.01	0.78	0.39		1.56	0.1		6.25	0.39	0.78	1.56	6.25	1.56	400	COC1CC(O[C@@H]2C(C)C(=O)O[C@H](C)[C@H](C)C(OC(C)=O)C(C)C(=O)[C@]3(CO3)C[C@H](C)[C@H](OC3OC(C)CC(N(C)C)[C@H]3O)[C@H]2C)OC(C)[C@@H]1O (some centres undefined)
